Hits are enriched below; roughly 2.9% of the tested compounds scored in any of these assays.
CDK5 inh = inhibitors of human CDK5/p35 kinase; AID 488839; Q00535+Q15078; actives 0.01% (n = 330,000); Recombinant CDK5/p35, ADP-Glo luminescence, 60 min; inhibition, % at 10 µM;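 active = highest replicate inhibition of at least 50% and at least 75% of replicates reaching 50%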;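 note: plate controls were DMSO neutral control for no effect and GW8510 at 10 µM for full effect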
Cneo AK release = causes C. neoformans cell lysis; lysis activity, % at 15 µM; actives 0.2% (n = 360,000); adenylate kinase release luminescence, 4 h; normalised: neutral wells 0, clomiphene wells 100;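 active = mean lysis activity across replicates of at least 80%, whatever share of replicates individually reach that level; inactive = mean lysis activity below 80%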
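Material – log-phase Cryptococcus neoformans yeast cells · Input – 5 × 10^6 yeast cells/mL · Medium – fresh YPD growth medium · Doses – single compound concentration per well · Timing – static 4 h at 37 °C with compound, 1 h detection · Detection – adenylate kinase release luminescence · Read-out – signal increase indicating cell lysis · Control set – Clomiphene as positive lysis control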
dFosB act = activators of mouse delta FosB homodimer | P13346 | purified delta FosB, TAMRA-CDK5 oligo fluorescence polarization; percent of positive-control signal above neutral wells | activation, % at 25 µM | actives 0.99% (n = 340,000) | AID 493131;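 active = mean activation above about 17%, with every replicate also reaching it, limit read from the data, passing the limit was not always enough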
Target sequence (P13346 whole entry, looked up): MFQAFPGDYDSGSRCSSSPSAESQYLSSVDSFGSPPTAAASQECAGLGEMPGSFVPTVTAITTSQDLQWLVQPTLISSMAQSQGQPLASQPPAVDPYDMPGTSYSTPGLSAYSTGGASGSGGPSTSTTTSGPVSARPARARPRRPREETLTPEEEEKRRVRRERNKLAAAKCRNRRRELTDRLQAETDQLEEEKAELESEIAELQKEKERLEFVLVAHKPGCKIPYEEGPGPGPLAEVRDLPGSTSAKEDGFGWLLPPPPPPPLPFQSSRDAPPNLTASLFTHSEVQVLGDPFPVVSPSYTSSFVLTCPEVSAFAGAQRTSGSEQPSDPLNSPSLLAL
GSIS activator = primary screen for activators of insulin secretion dependent on glucose, INS-1E cells, GLuc reporter luminescence; INS-1E GLuc reporter insulin secretion, 2-3 h; activation, % at 16.6 µM; actives 0.61% (n = 370,000);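 active = lowest replicate activation of at least 40%, so every replicate reaches that level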;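 note: 0% = median of neutral control wells and 100% = median of IBMX positive control wells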
HIV Env fusion = blocks HIV Env-driven cell-cell fusion; AID 651610; HeLa-JRFL Env/CEM21 cell fusion, luciferase; inhibition, % at 12.3 µM; actives 1.1% (n = 360,000);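 active = mean replicate inhibition score of at least 50 and every replicate individually at or above 50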;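 note: 0% = plate neutral controls and 100% = maraviroc near 300 nM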
PAX8 reporter = PAX8 transcriptional activity inhibition; RMG-I TPO-luciferase reporter, SteadyGlo, 24 h; inhibition, % at 12.6 µM; actives 1.2% (n = 360,000); AID 652154;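 active = mean replicate inhibition at least 60% with every replicate also reaching 60%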;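 note: luciferase light reporting Pax8 driven TPO promoter activity; plate controls were median of neutral control wells for no effect and mitoxantrone controls for full effect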
Numbers without * were called inactive; . = no result given; ! = repeats disagree; [ ] = remark or other dose.

SMILES	CDK5 inh	Cneo AK release	dFosB act	GSIS activator	HIV Env fusion	PAX8 reporter
CCOc1ccc(C(=O)NCC(=O)OCc2c(C)noc2C)cc1OCC	2	.	-14	30	8	4
CO[C@H]1CN(C)C(=O)c2ccc(NS(=O)(=O)c3ccc(Cl)cc3)cc2OC[C@H](C)N(C)C[C@H]1C	.	0	.	11	-3[16.7 µM]	1
CC(C)C#Cc1ccc2c(c1)O[C@H](CN(C)C(=O)c1ccncc1)[C@@H](C)CN([C@@H](C)CO)S2(=O)=O	.	-4	.	-2	.	-10
CCc1ccc(-c2cn3nc(C)c(C)nc3n2)cc1	1	-3	-13	.	76*	.
Nc1nc(NCCCN2CCOCC2)nc(Nc2ccccc2F)c1[N+](=O)[O-]	1	.	25*	27	-37	24
COc1cc(/C=C/C2=NNC(=O)CC2)cc(OC)c1OC	0	-1	8	17	73*	14
CC1C/C(=C/c2ccncc2)C(=O)/C(=C/c2ccncc2)C1 (stereo not given)	1	1	-10	-64	81*	85*
Cc1ccc(C(=O)OCC(=O)Nc2ccccc2)cc1NC(=O)c1ccco1	0	0	27*	.	-25	-12
CC(C)NC(=O)N(C)C[C@H]1OCCCC[C@@H](C)Oc2ccc(NC(=O)Nc3ccc(C(F)(F)F)cc3)cc2C(=O)N([C@@H](C)CO)C[C@H]1C	.	0	.	10	13[16.7 µM]	89*
CC(C)CC(=O)Nc1ccc(C(=O)Cn2nc(C(=O)O)c3ccccc3c2=O)cc1	0	-2	4	.	.	.
CN1CCCCCC1C(=O)N1CCC(N2CCC(C(=O)N3CCOCC3)CC2)CC1 (stereo not given)	-1	3	1	49*	-4	-23
COc1ccc(C2=Nc3ccccc3N(C(=O)Cc3cc(OC)cc(OC)c3)C2C(=O)NC(C)C)cc1 (stereo not given)	.	.	.	-16	-18	-174
Cc1ccc(C)c(OCC(=O)Nc2c[nH]c(=O)[nH]c2=O)c1	-1	.	1	10	57*	5
CC(C)CC#Cc1ccc2c(c1)O[C@H](CN(C)CC1CCOCC1)[C@H](C)CN([C@@H](C)CO)S2(=O)=O	.	5	.	-6	12[16.7 µM]	.
CCCCNC(=S)N/N=C/C1=CCC2CC1C2(C)C (stereo not given)	0	4	-15	-14	84*	1
COc1ccc(S(=O)(=O)N(C)C[C@@H]2Oc3c(NS(C)(=O)=O)cccc3C(=O)N([C@H](C)CO)C[C@H]2C)cc1	.	3	.	27	17[16.7 µM]	.
Cc1ccc(S(=O)(=O)N2C[C@@H](O)COC[C@H]3O[C@@H](CC(=O)NCc4ccc5c(c4)OCO5)CC[C@@H]32)cc1	.	0	.	-5	13[16.7 µM]	8
COc1ccc(-c2nc(NC(=O)C3CCN(c4nc5ccccc5o4)CC3)sc2C)cc1	0	0	-13	.	67*	25
C[C@H]1CN=C(N(C)C)N1CC1CCCC1	1	0	-3	54*	-26	7
Cc1[nH]c2ccccc2c1/C=N\NC(=O)c1ccccc1Cl	.	0	.	.	70*	25
C[C@@H]1CN([C@@H](C)CO)C(=O)c2cccc(NC(=O)Nc3ccccc3)c2O[C@@H]1CN(C)C	.	5	.	-5	-11[16.7 µM]	-16
O=C(C[C@H]1CC[C@@H]2[C@H](COC[C@@H](O)CN2C(=O)Nc2cc(Cl)cc(Cl)c2)O1)NCC1CC1	.	0	.	8	.	.
c1cc2c3c(cccc3c1)NC(c1ccc3c(c1)OCO3)N2	4	-1	36*	16	-14	17
O=C(O)c1ccc(NC2=C(Cl)C(=O)c3ccccc3C2=O)cc1	8	-3	1	-41	-28	83*
COCC(=O)Nc1ccc2c(c1)OC[C@@H](C)N(C(=O)Cc1cccnc1)C[C@H](C)[C@@H](OC)CN(C)C2=O	.	92*	.	7	.	-7
SMILES	CDK5 inh	Cneo AK release	dFosB act	GSIS activator	HIV Env fusion	PAX8 reporter
COc1cc2c(c(OC)c1OC)-c1ccc(SC)c(=O)cc1C(NC(=O)c1ccccc1)CC2 (stereo not given)	0	.	-14	-5	-235	67*
Cc1ccccc1/C=N/NC(=O)Cn1nnc(N)n1	1	0	-2	6	.	65*
CN(Cc1cccs1)c1ncnc2sccc12	-2	.	-4	.	70*	.
C[C@H]1CN([C@@H](C)CO)C(=O)c2cccc(NC(=O)Nc3ccccc3)c2O[C@H]1CN(C)Cc1ccccc1	.	-6	.	16	-13[16.7 µM]	-13
CCCC#Cc1ccc2c(c1)O[C@@H](CN(C)S(=O)(=O)c1cccc(F)c1)[C@@H](C)CN([C@@H](C)CO)S2(=O)=O	.	-2	.	-12	60*[16.7 µM]	.
CN1C(=O)NC(c2ccc(O)cc2)C2=C1CN(c1ccccc1)C2=O (stereo not given)	1	-5	2	43*	-7	0
COc1ccc(NC(=O)Nc2ccc3c(c2)C(=O)N([C@H](C)CO)C[C@H](C)[C@H](CN(C)Cc2ccccc2)OCCCC[C@H](C)O3)cc1	.	1	.	-17	74*[16.7 µM]	19
CCCOc1ccccc1NC(=O)c1c(-c2ccccc2)noc1C	1	-2	-1	-2	65*	14
CCOC(=O)c1cc2c(C)n(-c3ccc(OCC)cc3)c(C)c2ccc1=O	0	-2	-2	.	61*	.
Cc1ccc(S(=O)(=O)N[C@@H]2CC[C@@H](CCn3cc(C4CCCCC4)nn3)O[C@H]2CO)cc1	.	41	.	-8	-80[16.7 µM]	13
COC(=O)N1CCCCC1c1cc(C(=O)NCc2ccc(Cl)c(Cl)c2)no1 (stereo not given)	.	0	.	73*	3	11
COCCn1c(-c2ccc3ccccc3c2)nc2c1c(=O)[nH]c(=O)n2CC(C)C	0	1	-21	48*	9	-4
CN(C)C(=O)c1cccc(-c2ccc3c(c2)[C@@H]2[C@@H](CCN2C(=O)c2cnccn2)[C@H](CO)N3)c1	.	7	.	-1	.	-1
C[C@@H]1CCCCO[C@H](CN(C)C(=O)Nc2ccccc2)[C@H](C)CN([C@@H](C)CO)C(=O)c2cc(NS(=O)(=O)c3ccccc3)ccc2O1	.	1	.	-20	-52[16.7 µM]	13
O=C(Nc1cccc(/C=C/c2nc3ccccc3c(=O)[nH]2)c1)c1ccccc1Cl	-1	3	-7	5	-37	-34
CNC[C@H]1Oc2ccc(NC(=O)NC(C)C)cc2CC(=O)N([C@@H](C)CO)C[C@@H]1C	.	-1	.	22	.	91*
CCn1c(SCC(=O)OCc2ccccc2)nnc1-c1ccco1	-1	-10	9	-28	.	.
CN(C)S(=O)(=O)c1ccc(N2CCCC2)c(C(=O)NCCc2ccc(F)cc2)c1	-1	1	-4	14	75*	17
CC(C)C#Cc1ccc([C@H]2[C@H](CO)N3CCCCN(C(=O)c4ccc5c(c4)OCO5)C[C@@H]23)cc1	.	-2	.	-6	.	-2
